# Published values collected from several papers.
# Protocols differ between the studies behind these lines.
# Organism: Escherichia coli
SMILES,test,test system,endpoint,result
CC(C)C(C)CCCCCCCCCCCc1cc(O)cc(O)c1 (stereo not drawn),microbial growth,,IC50,50.2 µM
Cc1cc(/C=C2\Sc3ccccc3N2CCCN2CCC(C)CC2)c2ccccc2[n+]1C.[I-],"microbial growth, broth dilution",ATCCBAA2469,MIC,1 µg/mL
CCCCCCCCCCCC(=O)OC[C@H]1O[C@@H](n2cc(C)c(=O)[nH]c2=O)C[C@@H]1O,"microbial killing, broth dilution",,MBC,16 µg/mL
CCCCCCCCCCCCCCCCCCCCc1cc(O)cc(O)c1,microbial growth,,IC50,> 200 µM
COC(=O)c1cc(-c2cccc(NC(=S)Nc3ccc(C)cc3)c2)on1,"microbial growth, broth dilution",ATCC25922,MIC,> 64 µg/mL
Oc1cccc2cccnc12,"microbial growth, broth dilution",ATCC25922,IC50,49.5 µg/mL
COC(=O)c1cc(-c2cccc(NC(=S)Nc3ccc(F)cc3F)c2)on1,"microbial growth, broth dilution",ATCC25922,MIC,> 64 µg/mL
O=C(O)c1cn(C2CC2)c2cc(N3CCNCC3)c(F)cc2c1=O,microbial killing,,MBC,0.019 µg/mL
COC(=O)c1cc(-c2ccc(NC(=O)Nc3ccc(Cl)c(Cl)c3)cc2)on1,"microbial growth, broth dilution",ATCC25922,MIC,> 64 µg/mL
COc1c(N2C[C@@H]3CCCN[C@@H]3C2)c(F)cc2c(=O)c(C(=O)O)cn(C3CC3)c12,microbial growth,,MIC90,0.06 µg/mL
COC(=O)c1cc(-c2cccc(NC(=O)Nc3ccc(F)cc3F)c2)on1,"microbial growth, broth dilution",ATCC25922,MIC,> 64 µg/mL
CC(C)CCCCCCCCCCCCCCCc1cc(O)cc(O)c1,microbial growth,,IC50,70.2 µM
